# Reference: ChEMBL document CHEMBL4261600 (Eur J Med Chem, 2018)
# Legend:
# [1] = test system: Phosphatidylinositol 4,5-bisphosphate 3-kinase catalytic subunit alpha isoform (Homo sapiens), P42336 [H1047Y]; experiment: Binding affinity to human partial length PIK3CA H1047Y mutant (R108 to N1068 residues) expressed in mammalian expression system assessed as remaining unbound target protein level at 1000 nM by Kinomescan method relative to control
# Procedure, shortened: (§1)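 KINOMEscan competition-binding profiling across the panel of 468 kinases and mutants, with inhibitor tested at 1 μM. Binding is expressed as percent of control, with DMSO as the reference control.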
# [2] = target: Serine/threonine-protein kinase D3 (Homo sapiens) (UniProt O94806); experiment: Binding affinity to wild-type human partial length PRKD3 (S543 to E863 residues) expressed in bacterial expression system assessed as remaining unbound target protein level at 1000 nM by Kinomescan method relative to control
# [3] = target: Mitogen-activated protein kinase 4 (Homo sapiens) (UniProt P31152); experiment: Binding affinity to wild-type human partial length ERK4 (M1 to L365 residues) expressed in bacterial expression system assessed as remaining unbound target protein level at 1000 nM by Kinomescan method relative to control
# Chain of Mitogen-activated protein kinase 4 (Homo sapiens) (P31152 whole entry, the tested form may be a part): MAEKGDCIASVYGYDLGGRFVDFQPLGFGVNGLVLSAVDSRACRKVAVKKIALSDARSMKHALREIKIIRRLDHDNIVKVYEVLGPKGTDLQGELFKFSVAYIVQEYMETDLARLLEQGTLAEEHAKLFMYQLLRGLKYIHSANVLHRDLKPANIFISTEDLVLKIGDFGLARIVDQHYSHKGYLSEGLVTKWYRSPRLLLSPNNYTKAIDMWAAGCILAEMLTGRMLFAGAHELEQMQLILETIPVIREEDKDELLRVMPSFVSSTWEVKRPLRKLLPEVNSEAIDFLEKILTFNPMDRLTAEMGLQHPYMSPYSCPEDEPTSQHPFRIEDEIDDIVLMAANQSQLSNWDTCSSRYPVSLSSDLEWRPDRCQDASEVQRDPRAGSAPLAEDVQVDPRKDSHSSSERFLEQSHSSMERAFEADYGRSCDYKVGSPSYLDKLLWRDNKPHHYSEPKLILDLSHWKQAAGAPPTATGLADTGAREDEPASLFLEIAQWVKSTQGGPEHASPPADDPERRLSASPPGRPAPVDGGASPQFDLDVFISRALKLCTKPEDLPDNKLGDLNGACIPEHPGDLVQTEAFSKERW
# Procedure, shortened: (§2)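 KINOMEscan binding panel of 468 kinases/mutants. Inhibitor was tested at a single concentration of 1 μM. Binding is reported as percent of control, defined relative to a DMSO control.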
# [4] = target: Dual specificity mitogen-activated protein kinase kinase 4 (Homo sapiens) (UniProt P45985); experiment: Binding affinity to wild-type human partial length MEK4 (S84 to D399 residues) expressed in mammalian expression system assessed as remaining unbound target protein level at 1000 nM by Kinomescan method relative to control; procedure, shortened: as §2
# Chain of Dual specificity mitogen-activated protein kinase kinase 4 (Homo sapiens) (P45985 whole entry, the tested form may be a part): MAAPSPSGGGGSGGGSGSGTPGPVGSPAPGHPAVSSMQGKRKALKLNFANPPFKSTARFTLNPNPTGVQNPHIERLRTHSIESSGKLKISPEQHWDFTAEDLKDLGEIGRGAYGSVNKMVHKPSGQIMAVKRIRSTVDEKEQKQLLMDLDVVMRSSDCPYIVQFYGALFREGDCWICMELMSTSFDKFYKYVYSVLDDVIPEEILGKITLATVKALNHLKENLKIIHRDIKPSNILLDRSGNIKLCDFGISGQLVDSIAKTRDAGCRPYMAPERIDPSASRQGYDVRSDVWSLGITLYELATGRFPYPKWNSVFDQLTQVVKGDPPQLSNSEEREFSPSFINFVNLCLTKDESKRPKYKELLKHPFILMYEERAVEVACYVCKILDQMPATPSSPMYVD
# [5] = target: Serine/threonine-protein kinase/endoribonuclease IRE1 (Homo sapiens) (UniProt O75460); experiment: Binding affinity to wild-type human partial length ERN1 (S551 to E852 residues) expressed in mammalian expression system assessed as remaining unbound target protein level at 1000 nM by Kinomescan method relative to control; procedure, shortened: as §2
# [6] = test system: Phosphatidylinositol 4,5-bisphosphate 3-kinase catalytic subunit alpha isoform (Homo sapiens), P42336 [E542K]; experiment: Binding affinity to human partial length PIK3CA E542K mutant (R108 to N1068 residues) expressed in mammalian expression system assessed as remaining unbound target protein level at 1000 nM by Kinomescan method relative to control; procedure, shortened: as §1
# Chain of Phosphatidylinositol 4,5-bisphosphate 3-kinase catalytic subunit alpha isoform (Homo sapiens), P42336 [E542K] (P42336 whole entry E542K, the tested form may be a part, canonical isoform): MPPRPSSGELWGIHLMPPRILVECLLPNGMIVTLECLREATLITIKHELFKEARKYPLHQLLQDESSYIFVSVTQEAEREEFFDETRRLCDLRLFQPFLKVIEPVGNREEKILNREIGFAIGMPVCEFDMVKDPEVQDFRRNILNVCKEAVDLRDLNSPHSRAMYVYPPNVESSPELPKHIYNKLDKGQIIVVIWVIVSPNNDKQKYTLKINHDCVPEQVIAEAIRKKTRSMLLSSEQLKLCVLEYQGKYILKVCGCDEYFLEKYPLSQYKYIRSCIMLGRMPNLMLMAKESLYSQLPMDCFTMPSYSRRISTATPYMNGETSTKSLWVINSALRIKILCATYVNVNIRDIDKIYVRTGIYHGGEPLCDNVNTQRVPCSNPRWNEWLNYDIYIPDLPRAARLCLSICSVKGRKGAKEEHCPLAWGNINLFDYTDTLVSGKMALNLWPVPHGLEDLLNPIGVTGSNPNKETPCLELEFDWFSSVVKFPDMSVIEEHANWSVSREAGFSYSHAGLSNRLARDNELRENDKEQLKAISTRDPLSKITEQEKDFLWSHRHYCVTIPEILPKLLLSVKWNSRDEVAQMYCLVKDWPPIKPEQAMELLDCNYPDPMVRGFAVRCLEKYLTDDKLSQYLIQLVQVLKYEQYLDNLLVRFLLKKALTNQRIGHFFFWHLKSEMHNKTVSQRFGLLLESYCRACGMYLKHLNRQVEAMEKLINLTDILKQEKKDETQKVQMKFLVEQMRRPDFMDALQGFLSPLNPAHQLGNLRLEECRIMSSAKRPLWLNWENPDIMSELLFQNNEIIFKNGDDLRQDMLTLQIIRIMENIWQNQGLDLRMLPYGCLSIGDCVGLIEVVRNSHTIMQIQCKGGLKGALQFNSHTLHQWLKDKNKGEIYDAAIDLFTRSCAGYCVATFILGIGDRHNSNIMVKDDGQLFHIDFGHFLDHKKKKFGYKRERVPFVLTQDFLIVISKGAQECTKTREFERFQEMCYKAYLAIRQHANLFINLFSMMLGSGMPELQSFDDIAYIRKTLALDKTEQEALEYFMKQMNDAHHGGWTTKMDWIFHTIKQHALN
# [7] = Apparent volume of distribution in mouse at 3 mg/kg, iv by LC-MS/MS analysis; format: ADME, organism-based; conditions: in vivo, read-out: Vz
# Procedure, shortened: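 Non-compartmental PK. Male SD rats 190-210 g, mice and beagle dogs acclimatized one week, fasted 12 h with water, split into iv and po groups (mice 48, rats 6, dogs 6). iv 3/3/2 mg/kg (mice/rats/dogs); po 10/20/10 mg/kg; vehicle DMSO in 5% glucose water. Blood at 2 or 5 to 720 min; plasma protein-precipitated with methanol, caffeine internal standard, LC-MS/MS.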
# [8] = target: Tyrosine-protein kinase Yes (Homo sapiens) (UniProt P07947); experiment: Binding affinity to wild-type human partial length YES (T257 to L543 residues) expressed in bacterial expression system assessed as remaining unbound target protein level at 1000 nM by Kinomescan method relative to control
# Chain of Tyrosine-protein kinase Yes (Homo sapiens) (P07947 2-543 limits assumed): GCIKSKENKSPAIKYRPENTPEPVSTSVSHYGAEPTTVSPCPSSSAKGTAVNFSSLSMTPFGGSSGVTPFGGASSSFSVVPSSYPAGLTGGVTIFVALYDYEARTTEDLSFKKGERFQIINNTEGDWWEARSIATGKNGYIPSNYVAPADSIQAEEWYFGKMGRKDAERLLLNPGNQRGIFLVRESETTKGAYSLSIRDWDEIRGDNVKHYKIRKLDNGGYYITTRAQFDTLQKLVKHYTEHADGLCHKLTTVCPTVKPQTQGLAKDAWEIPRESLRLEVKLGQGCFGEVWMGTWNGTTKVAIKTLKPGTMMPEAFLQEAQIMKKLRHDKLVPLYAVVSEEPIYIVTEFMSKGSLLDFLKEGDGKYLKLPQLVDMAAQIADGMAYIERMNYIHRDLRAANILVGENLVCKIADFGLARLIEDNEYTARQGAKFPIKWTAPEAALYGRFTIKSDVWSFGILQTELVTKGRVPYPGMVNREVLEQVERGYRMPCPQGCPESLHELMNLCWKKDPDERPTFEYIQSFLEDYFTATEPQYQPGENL
# [9] = target: Microtubule-associated serine/threonine-protein kinase 1 (Homo sapiens) (UniProt Q9Y2H9); experiment: Binding affinity to wild-type human partial length MAST1 (S346 to V730 residues) expressed in mammalian expression system assessed as remaining unbound target protein level at 1000 nM by Kinomescan method relative to control
# [10] = test system: Tyrosine-protein kinase ABL1 (Homo sapiens), P00519 [Y253F]; experiment: Binding affinity to human phosphorylated ABL1 Y253F mutant (S229 to K512 residues) expressed in mammalian expression system assessed as remaining unbound target protein level at 1000 nM by Kinomescan method relative to control
# Procedure, shortened: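 Single-point competition binding screen across a panel of 468 kinases and mutants, with the inhibitor at 1 μM. Binding is read out as percent of a DMSO control, and targets below 1 percent control were classed as strong binders.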
# [11] = target: Phosphatidylinositol 4,5-bisphosphate 3-kinase catalytic subunit gamma isoform (Homo sapiens) (UniProt P48736); experiment: Binding affinity to wild-type human partial length PIK3CG (S144 to A1102 residues) expressed in mammalian expression system assessed as remaining unbound target protein level at 1000 nM by Kinomescan method relative to control
# [12] = Half life in mouse at 3 mg/kg, iv by LC-MS/MS analysis; format: ADME, organism-based; conditions: in vivo
# [13] = target: Tyrosine-protein kinase Blk (Homo sapiens) (UniProt P51451); experiment: Binding affinity to wild-type human partial length BLK (G211 to L503 residues) expressed in bacterial expression system assessed as remaining unbound target protein level at 1000 nM by Kinomescan method relative to control
# Procedure, shortened: (§3)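 Profiled in a KINOMEscan binding panel with the inhibitor at a single concentration of 1 μM. Binding to each kinase was read out as percent of control, relative to a DMSO control. Strong binders were defined as those with a percent control value below 1.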
# [14] = target: Tyrosine-protein kinase SYK (Homo sapiens) (UniProt P43405); experiment: Binding affinity to wild-type human partial length SYK (D354 to N635 residues) expressed in bacterial expression system assessed as remaining unbound target protein level at 1000 nM by Kinomescan method relative to control
# [15] = target: Protein kinase C theta type (Homo sapiens) (UniProt Q04759); experiment: Binding affinity to wild-type human partial length PRKCQ (L350 to S706 residues) expressed in bacterial expression system assessed as remaining unbound target protein level at 1000 nM by Kinomescan method relative to control
# Chain of Protein kinase C theta type (Homo sapiens) (Q04759 whole entry, looked up, the tested form may be a part): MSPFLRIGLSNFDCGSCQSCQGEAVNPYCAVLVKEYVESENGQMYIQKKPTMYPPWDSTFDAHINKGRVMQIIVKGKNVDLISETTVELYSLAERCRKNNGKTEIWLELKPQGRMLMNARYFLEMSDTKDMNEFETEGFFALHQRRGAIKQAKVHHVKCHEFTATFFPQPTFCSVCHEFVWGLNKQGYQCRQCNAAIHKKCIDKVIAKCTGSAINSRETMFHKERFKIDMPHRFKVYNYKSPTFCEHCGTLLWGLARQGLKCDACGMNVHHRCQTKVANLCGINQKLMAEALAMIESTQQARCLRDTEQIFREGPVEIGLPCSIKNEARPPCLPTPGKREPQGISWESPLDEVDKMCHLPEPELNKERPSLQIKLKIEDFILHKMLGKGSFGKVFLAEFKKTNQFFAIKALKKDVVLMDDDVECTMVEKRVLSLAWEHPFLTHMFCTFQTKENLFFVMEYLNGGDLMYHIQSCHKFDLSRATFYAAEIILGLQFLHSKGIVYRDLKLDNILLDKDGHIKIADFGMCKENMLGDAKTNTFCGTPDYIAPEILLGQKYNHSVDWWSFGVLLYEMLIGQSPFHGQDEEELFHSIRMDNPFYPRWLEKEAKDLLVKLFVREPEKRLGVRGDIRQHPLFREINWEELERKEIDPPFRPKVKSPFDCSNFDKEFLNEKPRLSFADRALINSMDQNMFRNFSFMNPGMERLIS
# [16] = target: SRSF protein kinase 3 (Homo sapiens) (UniProt Q9UPE1); experiment: Binding affinity to wild-type human partial length SRPK3 (P41 to P567 residues) expressed in bacterial expression system assessed as remaining unbound target protein level at 1000 nM by Kinomescan method relative to control
# [17] = target: Aurora kinase A (Homo sapiens) (UniProt O14965); experiment: Binding affinity to wild-type human partial length AURKA (E122 to K401 residues) expressed in mammalian expression system assessed as remaining unbound target protein level at 1000 nM by Kinomescan method relative to control; procedure, shortened: as §3
# [18] = target: Myosin-IIIa (Homo sapiens) (UniProt Q8NEV4); experiment: Binding affinity to wild-type human partial length MYO3A (M1 to K338 residues) expressed in bacterial expression system assessed as remaining unbound target protein level at 1000 nM by Kinomescan method relative to control
# [19] = target: Cyclin-dependent kinase 14 (Homo sapiens) (UniProt O94921); experiment: Binding affinity to wild-type human full length PFTK1 (M1 to H451 residues) expressed in bacterial expression system assessed as remaining unbound target protein level at 1000 nM by Kinomescan method relative to control
# Chain of Cyclin-dependent kinase 14 (Homo sapiens) (O94921 whole entry, the tested form may be a part): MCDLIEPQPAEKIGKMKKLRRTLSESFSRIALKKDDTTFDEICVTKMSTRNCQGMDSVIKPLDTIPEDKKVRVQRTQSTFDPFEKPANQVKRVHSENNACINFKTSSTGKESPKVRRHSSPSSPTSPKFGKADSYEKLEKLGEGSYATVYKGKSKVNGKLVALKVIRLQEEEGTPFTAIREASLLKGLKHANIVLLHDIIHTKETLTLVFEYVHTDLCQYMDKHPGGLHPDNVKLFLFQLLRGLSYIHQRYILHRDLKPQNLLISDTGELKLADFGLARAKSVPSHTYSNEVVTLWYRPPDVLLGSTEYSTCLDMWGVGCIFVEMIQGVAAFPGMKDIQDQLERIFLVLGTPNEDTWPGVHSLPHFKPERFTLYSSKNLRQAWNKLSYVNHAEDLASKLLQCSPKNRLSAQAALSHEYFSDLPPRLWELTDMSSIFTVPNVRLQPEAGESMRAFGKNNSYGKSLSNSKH
# Procedure, shortened: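 KINOMEscan competition binding profile across a panel of 468 kinases and mutants, with the inhibitor tested at a single concentration of 1 μM. Binding is reported as percent of control, meaning signal relative to a DMSO control.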
# [20] = target: Mitogen-activated protein kinase kinase kinase 20 (Homo sapiens) (UniProt Q9NYL2); experiment: Binding affinity to wild-type human partial length ZAK (M1 to L331 residues) expressed in bacterial expression system assessed as remaining unbound target protein level at 1000 nM by Kinomescan method relative to control
# Chain of Phosphatidylinositol 4,5-bisphosphate 3-kinase catalytic subunit alpha isoform (Homo sapiens), P42336 [H1047Y] (P42336 whole entry H1047Y, the tested form may be a part, canonical isoform): as the sequence (P42336 whole entry E542K, the tested form may be a part, canonical isoform) above, with K542E, H1047Y counted along it
structure (smiles),measurement,setting,value
COCCN[C@H]1CC[C@H](Nc2cc(-c3csc(NCC4(C#N)CCOCC4)n3)c(Cl)cn2)CC1,Activity,[1],54%
same,Activity,[2],89%
same,Activity,[3],99%
same,Activity,[4],99%
same,Activity,[5],61%
same,Activity,[6],96%
same,Vd,[7],18.2 L/kg
same,Activity,[8],97%
same,Activity,[9],88%
same,Activity,[10],87%
same,Activity,[11],99%
same,half-life,[12],1.72 h
same,Activity,[13],97%
same,Activity,[14],93%
same,Activity,[15],100%
same,Activity,[16],98%
same,Activity,[17],100%
same,Activity,[18],100%
same,Activity,[19],80%
same,Activity,[20],96%
